Laboratory results from ChEMBL document CHEMBL1121365, “N,N'-Dialkylbis(dichlorophenyl)ethylenediamines and -imidazolidines: relationship between structure and estradiol receptor affinity” (J Med Chem, 1980).

Experiments:
[1] = target: T1, Estrogen receptor (Rattus norvegicus) (UniProt P06211+Q62986); experiment: In vitro association constant when complexed with the Estrogen receptor in Sprague-Dawley rat; Inhibition less than 10% at a ratio of [3H]estradiol/substance of 10e-4 M; type: protein assay
[2] = target: T1, Estrogen receptor (Rattus norvegicus); experiment: In vitro affinity for rat Estrogen receptor; type: protein assay
[3] = target: T2, Estrogen receptor (Mus musculus) (UniProt O08537+P19785); experiment: (§1) Uterotrophic effect in immature mice as uterine dry weight(mg) relative to body weight(g) at 0 ug/day dose; type: functional, tissue-based; conditions: Uterus
How it was run: (§2)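 Dorfman uterine weight test for estrogenic and antiestrogenic activity. Compounds were dissolved in arachis oil and given subcutaneously. Uterine weight was the read-out.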

[4] = target: T2, Estrogen receptor (Mus musculus); experiment: (§3) Uterotrophic effect in immature mice as uterine dry weight(mg) relative to body weight(g) at 1000 ug/day dose; type: functional, tissue-based; conditions: Uterus, in the assay text read “100 ug/day” for “1000 ug/day”; how it was run: as §2
[5] = target: T2, Estrogen receptor (Mus musculus); experiment: Uterotrophic effect in immature mice as uterine dry weight(mg) relative to body weight(g) at 20 ug/day dose; type: functional, tissue-based; conditions: Uterus; how it was run: as §2
[6] = target: T2, Estrogen receptor (Mus musculus); experiment: (§4) Uterotrophic effect in immature mice as uterine dry weight(mg) relative to body weight(g) at 500 ug/day dose; type: functional, tissue-based; conditions: Uterus; how it was run: as §2
[7] = target: T2, Estrogen receptor (Mus musculus); experiment: as §3; type: functional, tissue-based; conditions: Uterus
How it was run: (§5)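 Dorfman uterine weight test for estrogenic and antiestrogenic properties. Compounds were dissolved in arachis oil and given sc. Other details are in an earlier paper.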

[8] = target: T2, Estrogen receptor (Mus musculus); experiment: (§6) Uterotrophic effect in immature mice as uterine dry weight(mg) relative to body weight(g) at 2500 ug/day dose; type: functional, tissue-based; conditions: Uterus; how it was run: as §5
[9] = target: T2, Estrogen receptor (Mus musculus); experiment: as §4; type: functional, tissue-based; conditions: Uterus; how it was run: as §5; remark: listed apart in the source
[10] = target: T2, Estrogen receptor (Mus musculus); experiment: as §1; type: functional, tissue-based; conditions: Uterus; how it was run: as §5; remark: listed apart in the source
[11] = target: T2, Estrogen receptor (Mus musculus); experiment: Uterotrophic effect in immature mice as uterine dry weight(mg) relative to body weight(g) at 100 ug/day dose; type: functional, tissue-based; conditions: Uterus; how it was run: as §5
[12] = target: T2, Estrogen receptor (Mus musculus); experiment: Uterotrophic effect in immature mice as uterine dry weight(mg) relative to body weight(g) at 24 ug/day dose; type: functional, tissue-based; conditions: Uterus; how it was run: as §2
[13] = target: T2, Estrogen receptor (Mus musculus); experiment: Uterotrophic effect in immature mice as uterine dry weight(mg) relative to body weight(g) at 2400 ug/day dose; type: functional, tissue-based; conditions: Uterus; how it was run: as §2
[14] = target: T2, Estrogen receptor (Mus musculus); experiment: Uterotrophic effect in immature mice as uterine dry weight(mg) relative to body weight(g) at 400 ug/day dose; type: functional, tissue-based; conditions: Uterus; how it was run: as §2
[15] = target: T2, Estrogen receptor (Mus musculus); experiment: Uterotrophic effect in immature mice as uterine dry weight(mg) relative to body weight(g) at 80 ug/day dose; type: functional, tissue-based; conditions: Uterus; how it was run: as §2
[16] = target: T2, Estrogen receptor (Mus musculus); experiment: as §6; type: functional, tissue-based; conditions: Uterus; how it was run: as §2; remark: listed apart in the source
[17] = target: T2, Estrogen receptor (Mus musculus); experiment: Uterotrophic effect in immature mice as uterine dry weight(mg) relative to body weight(g) at 5000 ug/day dose; type: functional, tissue-based; conditions: Uterus; how it was run: as §2

T2 sequence (O08537 whole entry, looked up): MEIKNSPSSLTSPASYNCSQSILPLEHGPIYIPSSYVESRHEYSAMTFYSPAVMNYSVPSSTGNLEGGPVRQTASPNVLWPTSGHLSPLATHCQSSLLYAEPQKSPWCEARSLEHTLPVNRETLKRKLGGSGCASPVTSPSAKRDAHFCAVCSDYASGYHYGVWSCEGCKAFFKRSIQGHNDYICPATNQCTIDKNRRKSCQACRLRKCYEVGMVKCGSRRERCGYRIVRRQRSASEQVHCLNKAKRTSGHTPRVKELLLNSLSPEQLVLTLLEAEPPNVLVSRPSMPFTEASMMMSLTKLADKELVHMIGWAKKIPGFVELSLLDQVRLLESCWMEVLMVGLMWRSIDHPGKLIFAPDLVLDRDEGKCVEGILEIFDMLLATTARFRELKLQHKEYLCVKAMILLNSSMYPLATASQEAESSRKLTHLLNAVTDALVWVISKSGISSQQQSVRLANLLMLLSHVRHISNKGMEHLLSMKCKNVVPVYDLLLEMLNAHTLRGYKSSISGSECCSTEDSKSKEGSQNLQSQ
T2 sequence (P19785 whole entry, looked up): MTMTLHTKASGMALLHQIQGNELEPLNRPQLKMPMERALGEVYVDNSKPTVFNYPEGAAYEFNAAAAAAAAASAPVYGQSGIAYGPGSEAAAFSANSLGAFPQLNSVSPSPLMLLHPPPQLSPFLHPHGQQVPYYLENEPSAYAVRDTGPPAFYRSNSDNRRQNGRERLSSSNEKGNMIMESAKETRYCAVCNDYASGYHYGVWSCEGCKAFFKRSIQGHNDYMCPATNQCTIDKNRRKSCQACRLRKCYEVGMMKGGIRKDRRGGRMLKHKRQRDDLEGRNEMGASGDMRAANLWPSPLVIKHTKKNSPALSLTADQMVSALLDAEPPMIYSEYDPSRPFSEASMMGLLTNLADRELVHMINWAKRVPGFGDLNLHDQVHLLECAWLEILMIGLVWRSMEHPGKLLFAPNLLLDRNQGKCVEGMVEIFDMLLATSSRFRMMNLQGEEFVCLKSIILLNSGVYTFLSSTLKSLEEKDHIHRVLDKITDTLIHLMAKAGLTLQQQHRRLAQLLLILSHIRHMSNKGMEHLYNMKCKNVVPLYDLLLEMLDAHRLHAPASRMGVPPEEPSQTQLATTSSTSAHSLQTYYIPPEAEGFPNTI

| SMILES | inhibition [1] [%] | Ka [2] | also measured |
| --- | --- | --- | --- |
| CCNC(c1cc(Cl)cc(Cl)c1)C(NCC)c1cc(Cl)cc(Cl)c1 (stereo in doubt; 21 (d,l)) | < 10 |  |  |
| CCN1CN(CC)C(c2cc(Cl)cc(Cl)c2)C1c1cc(Cl)cc(Cl)c1 (trans isomer) | < 10 |  |  |
| CCCNC(c1c(Cl)cccc1Cl)C(NCCC)c1c(Cl)cccc1Cl (stereo in doubt; 2g (d,l)) |  | 830000 | Effect [3]: 12.9; Effect [4]: 19.6; Effect [5]: 15.5; Effect [6]: 27.1 |
| CCN1CN(CC)C(c2ccc(Cl)cc2Cl)C1c1ccc(Cl)cc1Cl (trans isomer) | < 10 |  |  |
| CCCCNC(c1ccc(Cl)cc1Cl)C(NCCCC)c1ccc(Cl)cc1Cl (stereo in doubt) | < 10 |  |  |
| CCN1CN(CC)C(c2ccc(Cl)c(Cl)c2)C1c1ccc(Cl)c(Cl)c1 (stereo in doubt) | < 10 |  |  |
| CNC(c1ccc(Cl)cc1Cl)C(NC)c1ccc(Cl)cc1Cl (stereo in doubt) | < 10 |  |  |
| CC[C@H](c1ccc(O)cc1)[C@@H](CC)c1ccc(O)cc1 |  | 8.3e+08 |  |
| CN1CN(C)C(c2c(Cl)cccc2Cl)C1c1c(Cl)cccc1Cl (stereo in doubt; cis) |  | 180000 |  |
| CNC(c1ccc(Cl)cc1Cl)C(NC)c1ccc(Cl)cc1Cl (stereo in doubt; 2a (d,l)) | < 10 |  |  |
| CCCNC(c1ccc(Cl)cc1Cl)C(NCCC)c1ccc(Cl)cc1Cl (stereo in doubt) | < 10 |  |  |
| CCNC(c1c(Cl)cccc1Cl)C(NCC)c1c(Cl)cccc1Cl (stereo in doubt) |  | 670000 | Effect [7]: 27.4; Effect [8]: 35.6; Effect [9]: 23.5; Effect [10]: 12.8; Effect [11]: 22.7 |
| CCNC(c1ccc(Cl)c(Cl)c1)C(NCC)c1ccc(Cl)c(Cl)c1 (stereo in doubt; 2i (d,l)) | < 10 |  |  |
| CCCCNC(c1c(Cl)cccc1Cl)C(NCCCC)c1c(Cl)cccc1Cl (stereo in doubt; 2h (d,l)) | < 10 |  |  |
| CCN1CN(CC)C(c2c(Cl)cccc2Cl)C1c1c(Cl)cccc1Cl (trans isomer) |  | 200000 | Effect [3]: 14.9; Effect [12]: 22.8; Effect [13]: 46.2; Effect [14]: 38.1; Effect [15]: 24.2 |
| CCCN1CN(CCC)C(c2c(Cl)cccc2Cl)C1c1c(Cl)cccc1Cl (trans isomer) |  | 1.6e+06 | Effect [3]: 12.9; Effect [4]: 21.4; Effect [5]: 19.6; Effect [16]: 43; Effect [6]: 28 |
| CCCCNC(c1ccc(Cl)c(Cl)c1)C(NCCCC)c1ccc(Cl)c(Cl)c1 (stereo in doubt; 2k (d,l)) | < 10 |  |  |
| CN1CN(C)C(c2c(Cl)cccc2Cl)C1c1c(Cl)cccc1Cl (stereo in doubt; trans) |  | 480000 |  |
| CCNC(c1c(Cl)cccc1Cl)C(NCC)c1c(Cl)cccc1Cl (stereo in doubt; 2f (d,l)) |  | 130000 |  |

| SMILES | inhibition [1] [%] | Ka [2] | also measured |
| --- | --- | --- | --- |
| CCNC(c1ccc(Cl)cc1Cl)C(NCC)c1ccc(Cl)cc1Cl (stereo in doubt) | < 10 |  |  |
| CCCNC(c1ccc(Cl)cc1Cl)C(NCCC)c1ccc(Cl)cc1Cl (stereo in doubt; 2c (d,l)) | < 10 |  |  |
| CCN1CN(CC)C(c2c(Cl)cccc2Cl)C1c1c(Cl)cccc1Cl (cis isomer) |  | 200000 | Effect [3]: 12.8; Effect [4]: 17.1; Effect [16]: 22.3; Effect [6]: 19.7 |
| CCCN1CN(CCC)C(c2c(Cl)cccc2Cl)C1c1c(Cl)cccc1Cl (stereo in doubt) |  | 320000 | Effect [3]: 12.8; Effect [4]: 17.7; Effect [16]: 19.7; Effect [6]: 16.2; Effect [17]: 24.5 |
| CCNC(c1ccc(Cl)cc1Cl)C(NCC)c1ccc(Cl)cc1Cl (stereo in doubt; 2b (d,l)) | < 10 |  |  |
| CCCCNC(c1ccc(Cl)c(Cl)c1)C(NCCCC)c1ccc(Cl)c(Cl)c1 (stereo in doubt) | < 10 |  |  |
| CCN1CN(CC)C(c2ccc(Cl)cc2Cl)C1c1ccc(Cl)cc1Cl (stereo in doubt) | < 10 |  |  |
| CCNC(c1cc(Cl)cc(Cl)c1)C(NCC)c1cc(Cl)cc(Cl)c1 (stereo in doubt) | < 10 |  |  |
| CCCCN1CN(CCCC)C(c2c(Cl)cccc2Cl)C1c1c(Cl)cccc1Cl (stereo in doubt; trans) | < 10 |  |  |
| CCCCN1CN(CCCC)C(c2c(Cl)cccc2Cl)C1c1c(Cl)cccc1Cl (stereo in doubt; cis) | < 10 |  |  |
| CCN1CN(CC)C(c2cc(Cl)cc(Cl)c2)C1c1cc(Cl)cc(Cl)c1 (cis isomer) | < 10 |  |  |
| CCCNC(c1c(Cl)cccc1Cl)C(NCCC)c1c(Cl)cccc1Cl (stereo in doubt) |  | 2.3e+06 | Effect [3]: 12.9; Effect [4]: 17.5; Effect [5]: 14.8; Effect [16]: 31.3; Effect [6]: 22.6 |
| CNC(c1c(Cl)cccc1Cl)C(NC)c1c(Cl)cccc1Cl (stereo in doubt) |  | 91000 |  |
| CCN1CN(CC)C(c2ccc(Cl)c(Cl)c2)C1c1ccc(Cl)c(Cl)c1 (trans isomer) | < 10 |  |  |
| CCCCNC(c1ccc(Cl)cc1Cl)C(NCCCC)c1ccc(Cl)cc1Cl (stereo in doubt; 2d (d,l)) | < 10 |  |  |
| CNC(c1c(Cl)cccc1Cl)C(NC)c1c(Cl)cccc1Cl (stereo in doubt; 2e (d,l)) |  | 140000 |  |
| CCCCNC(c1c(Cl)cccc1Cl)C(NCCCC)c1c(Cl)cccc1Cl (stereo in doubt) | < 10 |  |  |
| CCNC(c1ccc(Cl)c(Cl)c1)C(NCC)c1ccc(Cl)c(Cl)c1 (stereo in doubt) | < 10 |  |  |
